Experimental data taken from ChEMBL document CHEMBL1629436, “Synthesis and biological evaluation of new camptothecin derivatives obtained by modification of position 20” (Bioorg Med Chem, 2010).
Calls of active or inactive are those of the source. The rule behind the calls is not given here.

Key:
yA7 [1] = assay: Induction apoptosis in mouse yA7 cells assessed as relative caspase activity at 10 uM/L after 2 hrs by rhodamine 110 fluorescence assay; type: functional, cell-based
Method in brief: (§1)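 Cells were pretreated with compound (10 µmol/L) for 2 h. The cell-permeable caspase substrate (Asp)2-rhodamine 110 (10 µmol/L) was then added for 2 h more. Caspase cleavage releases fluorescent rhodamine 110, and the read-out was mean fluorescence.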

Nucleic Acid = assay: Binding affinity to salmon testes DNA by linear flow dichroism analysis; type: nucleic-acid assay; details: Salmonidae
Method in brief: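 Salmon testes DNA (1.9 × 10^-3 M) in ETN buffer (10 mM Tris, 10 mM NaCl, 1 mM EDTA, pH 7). Linear dichroism spectra were recorded at 25 °C over a range of [drug]/[DNA] ratios on a spectropolarimeter converted for LD.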

B3 [2] = assay: Induction apoptosis in mouse B3 cells assessed as relative caspase activity at 10 uM/L after 2 hrs by rhodamine 110 fluorescence assay; type: functional, cell-based; method in brief: as §1
yA7 [3] = assay: Induction apoptosis in mouse yA7 cells assessed as ROS production at 10 uM/L using DCFH-DA by flow cytometry relative to control; type: functional, cell-based
Method in brief: (§2)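 Transgenic mouse cells exposed to compound at 10 µmol/L. ROS generation was measured by flow cytometry using the probe DCFH-DA.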

Mus musculus [4] = organism: Mus musculus; assay: Induction apoptosis in mouse betaD10 cells assessed as ROS production at 10 uM/L using DCFH-DA by flow cytometry relative to control; type: functional, cell-based; method in brief: as §2
B3 [5] = assay: Induction apoptosis in mouse B3 cells assessed as ROS production at 10 uM/L using DCFH-DA by flow cytometry relative to control; type: functional, cell-based; method in brief: as §2
Mus musculus [6] = organism: Mus musculus; assay: Induction apoptosis in mouse betaD10 cells assessed as relative caspase activity at 10 uM/L after 2 hrs by rhodamine 110 fluorescence assay; type: functional, cell-based; method in brief: as §1
Mus musculus [7] = organism: Mus musculus; assay: Induction apoptosis in mouse betaD5 cells assessed as relative caspase activity at 10 uM/L after 2 hrs by rhodamine 110 fluorescence assay; type: functional, cell-based; method in brief: as §1
Mus musculus [8] = organism: Mus musculus; assay: Induction apoptosis in mouse betaD5 cells assessed as ROS production at 10 uM/L using DCFH-DA by flow cytometry relative to control; type: functional, cell-based; method in brief: as §2
A2B1 [9] = assay: Cytotoxicity against mouse A2B1 cells after 24 to 96 hrs by MTS assay; type: functional, cell-based
Method in brief: (§3)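 Mouse transgenic lines plated at 10^3 cells/well and left 24 h to attach. Drugs diluted in medium were added for 24 or 96 h. CellTiter 96 AQueous One (MTS) reagent was then added for 1 h at 37 °C, with absorbance read at 490 nm. Each condition was run in quintuplicate, and cytotoxicity was expressed as percent of controls.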

A-431 = assay: Cytotoxicity against human A431 cells after 72 hrs by trypan blue assay; type: functional, cell-based; details: A-431, 72 h
Method in brief: (§4)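 A-431, HeLa and HL-60 cells at 4×10^4 per well, incubated 24 h. HeLa and A-431 then received fresh medium. Graded compound concentrations were added for a further 72 h at 37 °C, 5% CO2. Viability was counted by Trypan blue exclusion. IC50 is the concentration giving 50% reduction in cell number versus control: ≥3 independent experiments, triplicate samples, mean ± SD.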

yB8 [10] = assay: Cytotoxicity against mouse yB8 cells after 24 to 96 hrs by MTS assay; type: functional, cell-based; method in brief: as §3
yA7 [11] = assay: Cytotoxicity against mouse yA7 cells after 24 to 96 hrs by MTS assay; type: functional, cell-based; method in brief: as §3
yA3 [12] = assay: Cytotoxicity against mouse yA3 cells after 24 to 96 hrs by MTS assay; type: functional, cell-based; method in brief: as §3
Bos taurus = organism: Bos taurus; assay: Inhibition of calf thymus topoisomerase 1-mediated relaxation of supercoiled pBR322 at 100 uM after 60 mins using ethidium bromide staining by agarose gel electrophoresis
Method in brief: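 Supercoiled pBR322 (0.25 µg) with 2 U calf thymus topoisomerase I and test compound, 60 min at 37 °C in 20 µl reaction buffer. Stopped with SDS/bromophenol blue/glycerol plus 50 µg/mL proteinase K, 30 min at 37 °C. Run on 1% agarose at room temperature, stained with ethidium bromide 1 µg/mL in TAE, imaged under UV.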

yD1 [13] = assay: Induction apoptosis in mouse yD1 cells assessed as relative caspase activity at 10 uM/L after 2 hrs by rhodamine 110 fluorescence assay; type: functional, cell-based; method in brief: as §1
HeLa = assay: Cytotoxicity against human HeLa cells after 72 hrs by trypan blue assay; type: functional, cell-based; method in brief: as §4
yB8 [14] = assay: Induction apoptosis in mouse yB8 cells assessed as relative caspase activity at 10 uM/L after 2 hrs by rhodamine 110 fluorescence assay; type: functional, cell-based; method in brief: as §1
yD12 [15] = assay: Induction apoptosis in mouse yD12 cells assessed as relative caspase activity at 10 uM/L after 2 hrs by rhodamine 110 fluorescence assay; type: functional, cell-based; method in brief: as §1
yD12 [16] = assay: Induction apoptosis in mouse yD12 cells assessed as ROS production at 10 uM/L using DCFH-DA by flow cytometry relative to control; type: functional, cell-based; method in brief: as §2
yD12 [17] = assay: Cytotoxicity against mouse yD12 cells after 24 to 96 hrs by MTS assay; type: functional, cell-based; method in brief: as §3
A2C12 [18] = assay: Cytotoxicity against mouse A2C12 cells after 24 to 96 hrs by MTS assay; type: functional, cell-based; method in brief: as §3
Craf/Cmyc [19] = assay: Induction apoptosis in mouse Craf/Cmyc cells assessed as ROS production at 10 uM/L using DCFH-DA by flow cytometry relative to control; type: functional, cell-based; method in brief: as §2
HL-60 = assay: Cytotoxicity against human HL60 cells after 72 hrs by trypan blue assay; type: functional, cell-based; details: HL-60, 72 h; method in brief: as §4
HUVEC [20] = assay: Antiangiogenic activity in HUVEC cocultured with human PaSMC assessed as inhibition of capillary-like network formation up to 200 nM after 72 hrs; type: functional, cell-based
Method in brief: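 Primary HUVEC (passage 5, retrovirally labelled with RFP) and pulmonary artery vSMC (passage 5) co-seeded at 5×10^4 PaSMC plus 10×10^3 HUVEC per well in EGM-2, briefly spun at 200 g, attached 3 h. Compounds were then added at final 2–200 nM, two replicates per concentration. Networks formed over 72 h at 37 °C, 5% CO2, followed by automated imaging and image analysis of tube formation.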

yA3 [21] = assay: Induction apoptosis in mouse yA3 cells assessed as relative caspase activity at 10 uM/L after 2 hrs by rhodamine 110 fluorescence assay; type: functional, cell-based; method in brief: as §1
Craf/Cmyc [22] = assay: Induction apoptosis in mouse Craf/Cmyc cells assessed as relative caspase activity at 10 uM/L after 2 hrs by rhodamine 110 fluorescence assay; type: functional; method in brief: as §1
yA3 [23] = assay: Induction apoptosis in mouse yA3 cells assessed as ROS production at 10 uM/L using DCFH-DA by flow cytometry relative to control; type: functional, cell-based; method in brief: as §2
B3 [24] = assay: Cytotoxicity against mouse B3 cells after 24 to 96 hrs by MTS assay; type: functional, cell-based; method in brief: as §3
yD1 [25] = assay: Induction apoptosis in mouse yD1 cells assessed as ROS production at 10 uM/L using DCFH-DA by flow cytometry relative to control; type: functional, cell-based; method in brief: as §2
A2C12 [26] = assay: Induction apoptosis in mouse A2C12 cells assessed as ROS production at 10 uM/L using DCFH-DA by flow cytometry relative to control; type: functional, cell-based; method in brief: as §2
yB8 [27] = assay: Induction apoptosis in mouse yB8 cells assessed as ROS production at 10 uM/L using DCFH-DA by flow cytometry relative to control; type: functional, cell-based; method in brief: as §2
Mus musculus [28] = organism: Mus musculus; assay: Cytotoxicity against mouse betaD5 cells after 24 to 96 hrs by MTS assay; type: functional, cell-based; method in brief: as §3
A2B1 [29] = assay: Induction apoptosis in mouse A2B1 cells assessed as relative caspase activity at 10 uM/L after 2 hrs by rhodamine 110 fluorescence assay; type: functional, cell-based; method in brief: as §1
Craf/Cmyc [30] = assay: Cytotoxicity against mouse Craf/Cmyc cells after 24 to 96 hrs by MTS assay; type: functional, cell-based; method in brief: as §3
A2B1 [31] = assay: Induction apoptosis in mouse A2B1 cells assessed as ROS production at 10 uM/L using DCFH-DA by flow cytometry relative to control; type: functional, cell-based; method in brief: as §2
Mus musculus [32] = organism: Mus musculus; assay: Cytotoxicity against mouse betaD10 cells after 24 to 96 hrs by MTS assay; type: functional, cell-based; method in brief: as §3
[33] = target: DNA topoisomerase 2-alpha (Homo sapiens) (UniProt P11388); assay: Inhibition of human recombinant topoisomerase 2alpha-mediated relaxation of supercoiled pBR322 after 60 mins using ethidium bromide staining by agarose gel electrophoresis
Sequence of DNA topoisomerase 2-alpha (Homo sapiens) (P11388 whole entry): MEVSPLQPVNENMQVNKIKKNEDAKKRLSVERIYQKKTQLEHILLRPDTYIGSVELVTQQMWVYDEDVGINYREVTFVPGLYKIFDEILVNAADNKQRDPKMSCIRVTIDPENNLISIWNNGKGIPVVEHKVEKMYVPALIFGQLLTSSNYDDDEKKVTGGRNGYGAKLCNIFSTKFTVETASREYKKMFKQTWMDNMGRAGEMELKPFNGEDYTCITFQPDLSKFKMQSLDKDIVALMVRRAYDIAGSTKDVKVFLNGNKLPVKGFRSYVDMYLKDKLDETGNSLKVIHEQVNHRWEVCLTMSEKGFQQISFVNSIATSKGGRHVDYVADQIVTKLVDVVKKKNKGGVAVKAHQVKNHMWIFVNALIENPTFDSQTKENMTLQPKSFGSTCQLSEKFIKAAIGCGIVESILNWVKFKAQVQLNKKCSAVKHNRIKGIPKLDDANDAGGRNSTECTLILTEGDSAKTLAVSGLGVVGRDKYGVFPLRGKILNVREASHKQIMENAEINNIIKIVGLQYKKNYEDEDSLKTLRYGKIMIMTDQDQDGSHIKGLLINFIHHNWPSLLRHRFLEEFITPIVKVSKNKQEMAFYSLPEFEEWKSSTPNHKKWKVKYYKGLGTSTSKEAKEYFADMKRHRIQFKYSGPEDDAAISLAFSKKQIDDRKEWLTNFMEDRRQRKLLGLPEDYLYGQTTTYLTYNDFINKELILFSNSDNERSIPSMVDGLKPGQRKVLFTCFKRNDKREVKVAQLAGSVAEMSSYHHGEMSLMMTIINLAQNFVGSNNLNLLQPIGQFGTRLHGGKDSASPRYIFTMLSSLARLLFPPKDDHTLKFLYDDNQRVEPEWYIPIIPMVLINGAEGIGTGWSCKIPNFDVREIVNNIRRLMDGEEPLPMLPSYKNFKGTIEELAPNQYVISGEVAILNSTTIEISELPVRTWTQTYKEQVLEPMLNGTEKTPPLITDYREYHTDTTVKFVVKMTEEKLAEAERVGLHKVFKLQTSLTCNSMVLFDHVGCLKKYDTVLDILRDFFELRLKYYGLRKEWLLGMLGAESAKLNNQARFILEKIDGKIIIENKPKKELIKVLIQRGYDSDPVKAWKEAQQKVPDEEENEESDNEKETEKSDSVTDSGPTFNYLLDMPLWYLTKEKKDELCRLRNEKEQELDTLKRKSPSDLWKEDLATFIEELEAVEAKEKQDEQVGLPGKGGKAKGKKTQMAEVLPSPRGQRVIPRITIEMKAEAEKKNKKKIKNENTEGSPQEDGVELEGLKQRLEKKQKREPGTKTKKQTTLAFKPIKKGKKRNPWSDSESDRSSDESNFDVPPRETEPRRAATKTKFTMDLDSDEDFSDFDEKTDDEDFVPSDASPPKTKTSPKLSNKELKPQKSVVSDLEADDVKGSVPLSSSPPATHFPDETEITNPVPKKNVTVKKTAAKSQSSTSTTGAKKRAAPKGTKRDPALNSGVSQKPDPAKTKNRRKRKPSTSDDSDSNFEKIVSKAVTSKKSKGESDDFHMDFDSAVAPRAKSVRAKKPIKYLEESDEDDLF
Method in brief: (§5)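 Supercoiled pBR322 (0.25 µg) with 1 U human recombinant topoisomerase IIα and test compound, 60 min at 37 °C in 20 µl reaction buffer. Stopped with SDS/bromophenol blue/glycerol plus 50 µg/mL proteinase K, 30 min at 37 °C. Separated on 1% agarose at room temperature, ethidium bromide stained (1 µg/mL, TAE), UV-visualized.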

[34] = target: DNA topoisomerase 2-alpha (Homo sapiens) (UniProt P11388); assay: Inhibition of human recombinant topoisomerase 2alpha-mediated relaxation of supercoiled pBR322 at 100 uM after 60 mins using ethidium bromide staining by agarose gel electrophoresis; method in brief: as §5
A2C12 [35] = assay: Induction apoptosis in mouse A2C12 cells assessed as relative caspase activity at 10 uM/L after 2 hrs by rhodamine 110 fluorescence assay; type: functional, cell-based; method in brief: as §1
[36] = target: DNA topoisomerase 2-alpha (Homo sapiens) (UniProt P11388); assay: Inhibition of human recombinant topoisomerase 2alpha-mediated relaxation of supercoiled pBR322 at 50 uM after 60 mins using ethidium bromide staining by agarose gel electrophoresis; method in brief: as §5
HUVEC [37] = assay: Antiangiogenic activity in HUVEC cocultured with human PaSMC assessed as inhibition of capillary-like network formation at 25 nM after 72 hrs; type: functional, cell-based
Method in brief: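 RFP-expressing HUVEC (early passage, passage 5) co-seeded with pulmonary artery vSMC (5×10^4 PaSMC plus 10×10^3 HUVEC per well) in EGM-2, briefly spun at 200 g and allowed to attach for 3 h. Compounds were added at final 2–200 nM, two replicates per concentration, at 37 °C, 5% CO₂. Network was imaged at 72 h with automated imaging, and tube length was quantified by image analysis.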

Q: What does the source list for `CC[C@@]1(OC(=O)NCCN2C(=O)CCSSCCC2=O)C(=O)OCc2c1cc1n(c2=O)Cc2cc3ccccc3nc2-1`?
A: Activity (yA7 [1]): inactive; Activity (Nucleic Acid): inactive; Activity (B3 [2]): inactive; Activity (yA7 [3]): inactive; Activity (Mus musculus [4]): inactive; Activity (B3 [5]): inactive; Activity (Mus musculus [6]): inactive; Activity (Mus musculus [7]): inactive; Activity (Mus musculus [8]): inactive; Activity (A2B1 [9]): Active; IC50 (A-431): 2970 nM; Activity (yB8 [10]): Active; Activity (yA7 [11]): Active; Activity (yA3 [12]): Active; Activity (Bos taurus): inactive; Activity (yD1 [13]): inactive; IC50 (HeLa): 12000 nM; Activity (yB8 [14]): inactive; Activity (yD12 [15]): inactive; Activity (yD12 [16]): inactive; Activity (yD12 [17]): Active; Activity (A2C12 [18]): Active; Activity (Craf/Cmyc [19]): inactive; IC50 (HL-60): 8100 nM; Activity (HUVEC [20]): inactive; Activity (yA3 [21]): inactive; Activity (Craf/Cmyc [22]): inactive; Activity (yA3 [23]): inactive; Activity (B3 [24]): Active; Activity (yD1 [25]): inactive; Activity (A2C12 [26]): inactive; Activity (yB8 [27]): inactive; Activity (Mus musculus [28]): Active; Activity (A2B1 [29]): inactive; Activity (Craf/Cmyc [30]): Active; Activity (A2B1 [31]): inactive; Activity (Mus musculus [32]): Active; Activity [33]: Dose-dependent effect; Activity [34]: Active; Activity (A2C12 [35]): inactive

Q: Which results are given for `CC[C@@]1(OC(=O)NCCNC(=O)CCSSCCC(=O)NCCNC(=O)O[C@]2(CC)C(=O)OCc3c2cc2n(c3=O)Cc3cc4ccccc4nc3-2)C(=O)OCc2c1cc1n(c2=O)Cc2cc3ccccc3nc2-1`?
A: Activity (Nucleic Acid): inactive; inhibition [36]: Active; Activity (A2B1 [9]): Active; IC50 (A-431): 150 nM; Activity (yB8 [10]): Active; Activity (yA7 [11]): Active; Activity (yA3 [12]): Active; Activity (Bos taurus): inactive; IC50 (HeLa): 700 nM; Activity (yD12 [17]): Active; Activity (A2C12 [18]): Active; IC50 (HL-60): 920 nM; Activity (B3 [24]): Active; Activity (Mus musculus [28]): Active; Activity (Craf/Cmyc [30]): Active; Activity (Mus musculus [32]): Active; Activity [33]: Dose-dependent effect

Q: What does the source list for `CC[C@@]1(O)C(=O)OCc2c1cc1n(c2=O)Cc2cc3ccccc3nc2-1` [CAMPTOTHECIN]?
A: inhibition (HUVEC [37]): Active; IC50 (A-431): 11 nM; IC50 (HeLa): 8.9 nM; IC50 (HL-60): 17 nM
